# According to ChEMBL document CHEMBL1649483, “Molecular analysis of the gyrA and gyrB quinolone resistance-determining regions of fluoroquinolone-resistant Clostridium difficile mutants selected in vitro” (2009):
# How the values were obtained:
# Type in all cases: functional
# Clostridioides difficile [1] = assay: Antimicrobial activity against Clostridium difficile A422g harboring GyrA Asp81Asn mutant gene selected after 8 ug/ml of moxifloxacin by Etest method
# Procedure, shortened: (§1)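 Stable in vitro-selected mutant tested for gatifloxacin susceptibility by Etest, per the manufacturer's instructions, with an 8 μg/ml breakpoint. For selection, the parent was grown in antibiotic-free brain heart infusion (BHI) for 24 h at 35°C under anaerobic conditions. […] Later steps used double the MIC. Stability was confirmed by three subcultures.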
# Clostridioides difficile [2] = assay: Antimicrobial activity against Clostridium difficile A422h harboring GyrA Asp81Asn mutant gene selected after 8 ug/ml of moxifloxacin by Etest method; procedure, shortened: as §1
# Clostridioides difficile [3] = assay: Antimicrobial activity against Clostridium difficile A422i harboring GyrA Asp81Asn mutant gene selected after 8 ug/ml of moxifloxacin by Etest method; procedure, shortened: as §1
# Clostridioides difficile [4] = assay: Antimicrobial activity against Clostridium difficile 630h harboring GyrB […] mutant gene selected after 8 ug/ml of moxifloxacin by Etest method; procedure, shortened: as §1
# Clostridioides difficile [5] = assay: Antimicrobial activity against Clostridium difficile BI2a harboring GyrB Arg447Lys mutant gene selected after 2 ug/ml of moxifloxacin by Etest method; procedure, shortened: as §1
# Clostridioides difficile [6] = assay: Antimicrobial activity against Clostridium difficile BI2e harboring GyrB Arg447Lys and Asp426Asn mutant gene selected after 32 ug/ml of moxifloxacin by Etest method; procedure, shortened: as §1
# Clostridioides difficile [7] = assay: Antimicrobial activity against Clostridium difficile C253C selected after 4 ug/ml of levofloxacin by Etest method
# Clostridioides difficile [8] = assay: Antimicrobial activity against Clostridium difficile C253D selected after 8 ug/ml of levofloxacin by Etest method
# Clostridioides difficile [9] = assay: Antimicrobial activity against Clostridium difficile C253E selected after 8 ug/ml of levofloxacin by Etest method
# Clostridioides difficile [10] = assay: Antimicrobial activity against Clostridium difficile CD5C harboring GyrB Ser416Ala mutant gene selected after 4 ug/ml of levofloxacin by Etest method
# Clostridioides difficile [11] = assay: Antimicrobial activity against Clostridium difficile A422G harboring GyrA Thr82Ile and GyrB Leu451Phe mutant genes selected after 8 ug/ml of levofloxacin by Etest method; procedure, shortened: as §1
# Clostridioides difficile [12] = assay: Antimicrobial activity against Clostridium difficile A422H harboring GyrA Thr82Ile and GyrB Leu451Phe mutant genes selected after 8 ug/ml of levofloxacin by Etest method; procedure, shortened: as §1
# Clostridioides difficile [13] = assay: Antimicrobial activity against Clostridium difficile 630D harboring GyrA Ala118Val mutant gene selected after 8 ug/ml of levofloxacin by Etest method; procedure, shortened: as §1
# Clostridioides difficile [14] = assay: Antimicrobial activity against Clostridium difficile BI2C selected after 4 ug/ml of levofloxacin by Etest method; procedure, shortened: as §1
# Clostridioides difficile [15] = assay: Antimicrobial activity against Clostridium difficile A422 expressing tcdA and tcdB gene by Etest method
# Procedure, shortened: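 Parent clinical or nontoxigenic isolate tested for gatifloxacin susceptibility by Etest, run per the manufacturer's instructions; a fluoroquinolone breakpoint of 8 μg/ml was applied.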
# Clostridioides difficile [16] = assay: Antimicrobial activity against Clostridium difficile C253a selected after 2 ug/ml of moxifloxacin by Etest method
# Clostridioides difficile [17] = assay: Antimicrobial activity against Clostridium difficile C253b selected after 2 ug/ml of moxifloxacin by Etest method
# Clostridioides difficile [18] = assay: Antimicrobial activity against Clostridium difficile C253c selected after 2 ug/ml of moxifloxacin by Etest method
# Clostridioides difficile [19] = assay: Antimicrobial activity against Clostridium difficile C253g harboring GyrA Ala118Ser mutant gene selected after 8 ug/ml of moxifloxacin by Etest method
# Clostridioides difficile [20] = assay: Antimicrobial activity against Clostridium difficile C253i harboring GyrA Ala118Ser mutant gene selected after 8 ug/ml of moxifloxacin by Etest method
# Clostridioides difficile [21] = assay: Antimicrobial activity against Clostridium difficile CD5 2-g harboring GyrA Ala118Ser, Thr82Ala and GyrB Ser416Ala mutant genes selected after 8 ug/ml of moxifloxacin by Etest method
# Clostridioides difficile [22] = assay: Antimicrobial activity against Clostridium difficile A422g harboring GyrA Asp81Asn mutant gene selected after 8 ug/ml of moxifloxacin by agar dilution method
# Clostridioides difficile [23] = assay: Antimicrobial activity against Clostridium difficile A422h harboring GyrA Asp81Asn mutant gene selected after 8 ug/ml of moxifloxacin by agar dilution method
# Clostridioides difficile [24] = assay: Antimicrobial activity against Clostridium difficile A422i harboring GyrA Asp81Asn mutant gene selected after 8 ug/ml of moxifloxacin by agar dilution method
# Clostridioides difficile [25] = assay: Antimicrobial activity against Clostridium difficile 630h harboring GyrB […] mutant gene selected after 8 ug/ml of moxifloxacin by agar dilution method
# Clostridioides difficile [26] = assay: Antimicrobial activity against Clostridium difficile BI2e harboring GyrB Arg447Lys and Asp426Asn mutant gene selected after 32 ug/ml of moxifloxacin by agar dilution method
# Clostridioides difficile [27] = assay: Antimicrobial activity against Clostridium difficile C253B selected after 4 ug/ml of levofloxacin by agar dilution method
# Clostridioides difficile [28] = assay: Antimicrobial activity against Clostridium difficile CD5C harboring GyrB Ser416Ala mutant gene selected after 4 ug/ml of levofloxacin by agar dilution method
# Clostridioides difficile [29] = assay: Antimicrobial activity against Clostridium difficile CD25 expressing tcdA, tcdB gene and GyrB Ser416Ala mutant by agar dilution method
# Clostridioides difficile [30] = assay: Antimicrobial activity against Clostridium difficile 630 expressing tcdA and tcdB gene by agar dilution method
# Clostridioides difficile [31] = assay: Antimicrobial activity against Clostridium difficile A422B selected after 4 ug/ml of levofloxacin by agar dilution method
# Clostridioides difficile [32] = assay: Antimicrobial activity against Clostridium difficile 630D harboring GyrA Ala118Val mutant gene selected after 8 ug/ml of levofloxacin by agar dilution method
# Clostridioides difficile [33] = assay: Antimicrobial activity against Clostridium difficile BI2B selected after 4 ug/ml of levofloxacin by agar dilution method
# Clostridioides difficile [34] = assay: Antimicrobial activity against Clostridium difficile BI2D harboring GyrB Glu466Lys mutant gene selected after 8 ug/ml of levofloxacin by agar dilution method
# Clostridioides difficile [35] = assay: Antimicrobial activity against Clostridium difficile BI2F harboring GyrB Glu466Lys mutant gene selected after 8 ug/ml of levofloxacin by agar dilution method
# Clostridioides difficile [36] = assay: Antimicrobial activity against Clostridium difficile C253a selected after 2 ug/ml of moxifloxacin by agar dilution method
# Clostridioides difficile [37] = assay: Antimicrobial activity against Clostridium difficile C253b selected after 2 ug/ml of moxifloxacin by agar dilution method
# Clostridioides difficile [38] = assay: Antimicrobial activity against Clostridium difficile C253e selected after 4 ug/ml of moxifloxacin by agar dilution method
# Clostridioides difficile [39] = assay: Antimicrobial activity against Clostridium difficile C253i harboring GyrA Ala118Ser mutant gene selected after 8 ug/ml of moxifloxacin by agar dilution method
# Clostridioides difficile [40] = assay: Antimicrobial activity against Clostridium difficile CD5c harboring GyrB Ser416Ala mutant gene selected after 2 ug/ml of moxifloxacin by agar dilution method
# Clostridioides difficile [41] = assay: Antimicrobial activity against Clostridium difficile CD5i harboring GyrA Ala92Glu and GyrB Ser416Ala mutant genes selected after 8 ug/ml of moxifloxacin by agar dilution method
smiles,measurement,setting,value
COc1c(N2CCNC(C)C2)c(F)cc2c(=O)c(C(=O)O)cn(C3CC3)c12 (stereo unspecified) [GATIFLOXACIN],MIC,Clostridioides difficile [1],≥ 32 µg/mL
same,MIC,Clostridioides difficile [2],≥ 32 µg/mL
same,MIC,Clostridioides difficile [3],≥ 32 µg/mL
same,MIC,Clostridioides difficile [4],≥ 32 µg/mL
same,MIC,Clostridioides difficile [5],1.5 µg/mL
same,MIC,Clostridioides difficile [6],6 µg/mL
same,MIC,Clostridioides difficile [7],0.5 µg/mL
same,MIC,Clostridioides difficile [8],1 µg/mL
same,MIC,Clostridioides difficile [9],1 µg/mL
same,MIC,Clostridioides difficile [10],0.5 µg/mL
same,MIC,Clostridioides difficile [11],≥ 32 µg/mL
same,MIC,Clostridioides difficile [12],≥ 32 µg/mL
same,MIC,Clostridioides difficile [13],3 µg/mL
same,MIC,Clostridioides difficile [14],2 µg/mL
same,MIC,Clostridioides difficile [15],0.75 µg/mL
same,MIC,Clostridioides difficile [16],1 µg/mL
same,MIC,Clostridioides difficile [17],1 µg/mL
same,MIC,Clostridioides difficile [18],1 µg/mL
same,MIC,Clostridioides difficile [19],8 µg/mL
same,MIC,Clostridioides difficile [20],8 µg/mL
same,MIC,Clostridioides difficile [21],16 µg/mL
C[C@H]1COc2c(N3CCN(C)CC3)c(F)cc3c(=O)c(C(=O)O)cn1c23.C[C@H]1COc2c(N3CCN(C)CC3)c(F)cc3c(=O)c(C(=O)O)cn1c23.O [LEVOFLOXACIN],MIC,Clostridioides difficile [22],64 µg/mL
same,MIC,Clostridioides difficile [23],64 µg/mL
same,MIC,Clostridioides difficile [24],64 µg/mL
same,MIC,Clostridioides difficile [25],64 µg/mL
same,MIC,Clostridioides difficile [26],64 µg/mL
same,MIC,Clostridioides difficile [27],1 µg/mL
same,MIC,Clostridioides difficile [28],1 µg/mL
same,MIC,Clostridioides difficile [29],2 µg/mL
same,MIC,Clostridioides difficile [30],2 µg/mL
same,MIC,Clostridioides difficile [31],1 µg/mL
same,MIC,Clostridioides difficile [32],8 µg/mL
same,MIC,Clostridioides difficile [33],1 µg/mL
same,MIC,Clostridioides difficile [34],16 µg/mL
same,MIC,Clostridioides difficile [35],16 µg/mL
same,MIC,Clostridioides difficile [36],4 µg/mL
same,MIC,Clostridioides difficile [37],4 µg/mL
same,MIC,Clostridioides difficile [38],4 µg/mL
same,MIC,Clostridioides difficile [39],64 µg/mL
same,MIC,Clostridioides difficile [40],2 µg/mL
same,MIC,Clostridioides difficile [41],16 µg/mL
